We go through 24 molecules from ChEMBL document CHEMBL2385057 (Bioorg Med Chem Lett, 2013).

pIC50: −log10 of the molar value. A value given as a limit tells only on which side of the number the result lay.

As usually defined, the half-life is the time needed for the level to fall by half in the phase considered. Higher therefore signals slow decline. Broadly, the pIC50 is the negative decadic logarithm of the IC50, by convention in mol/L. A higher pIC50 goes with a low IC50. Broadly, the AUC is the area under the concentration-time curve, a measure of exposure. Read a low AUC as low exposure. The term Tmax denotes the time from dosing to the highest level. A word on the bioavailability: it is the share of a dose that reaches the circulation, judged against a reference dose that is usually intravenous. Read a high bioavailability as much systemic uptake. The term inhibition in vivo denotes the drop in the measured response relative to a control, in per cent. By fraction unbound is commonly meant the share of the substance not bound to proteins or other matrix. Read a low fraction unbound as extensive binding.

Series [1] in a line: Half life in human liver microsomes. The class given is ADME, Microsome. On the technique in general: Liver microsomes are a subcellular fraction often used to study metabolism.
The target in series [2] is cGMP-dependent 3',5'-cyclic phosphodiesterase (Homo sapiens, UniProt O00408). The experiment in a line: Inhibition of PDE2 catalytic domain (unknown origin).
cGMP-dependent 3',5'-cyclic phosphodiesterase, sequence (O00408 whole entry, the tested form may be a part): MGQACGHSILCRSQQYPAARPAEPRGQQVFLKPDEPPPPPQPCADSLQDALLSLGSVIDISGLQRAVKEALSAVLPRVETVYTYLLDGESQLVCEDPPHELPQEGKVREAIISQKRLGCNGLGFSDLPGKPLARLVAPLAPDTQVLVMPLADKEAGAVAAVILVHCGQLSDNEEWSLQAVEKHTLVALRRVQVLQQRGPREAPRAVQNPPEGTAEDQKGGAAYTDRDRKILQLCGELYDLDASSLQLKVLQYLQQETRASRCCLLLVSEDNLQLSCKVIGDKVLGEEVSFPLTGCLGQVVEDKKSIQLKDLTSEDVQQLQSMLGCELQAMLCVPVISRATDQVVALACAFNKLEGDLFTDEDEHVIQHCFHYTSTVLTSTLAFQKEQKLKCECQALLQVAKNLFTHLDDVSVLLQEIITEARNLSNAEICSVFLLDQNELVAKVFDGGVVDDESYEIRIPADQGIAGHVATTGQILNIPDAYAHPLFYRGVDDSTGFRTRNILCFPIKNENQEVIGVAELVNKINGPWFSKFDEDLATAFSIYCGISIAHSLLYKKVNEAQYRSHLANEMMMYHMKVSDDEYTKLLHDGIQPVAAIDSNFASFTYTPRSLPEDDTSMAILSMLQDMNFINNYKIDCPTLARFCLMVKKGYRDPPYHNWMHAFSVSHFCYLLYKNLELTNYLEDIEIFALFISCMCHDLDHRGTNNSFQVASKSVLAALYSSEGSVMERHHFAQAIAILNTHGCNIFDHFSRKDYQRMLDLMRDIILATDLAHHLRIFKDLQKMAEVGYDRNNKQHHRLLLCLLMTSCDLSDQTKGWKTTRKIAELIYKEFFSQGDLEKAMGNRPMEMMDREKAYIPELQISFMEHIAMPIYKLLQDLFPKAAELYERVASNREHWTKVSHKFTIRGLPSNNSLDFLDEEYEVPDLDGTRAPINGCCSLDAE
The target in series [3] is 3',5'-cyclic-AMP phosphodiesterase 4B (Homo sapiens, UniProt Q07343). The experiment in a line: Inhibition of PDE4B catalytic domain (unknown origin). The gist of the method: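 Each IC50 is the mean of at least two independent determinations. Each curve had 10 half-log dilutions, centred near the 50% inhibition level, with each point run in duplicate.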
3',5'-cyclic-AMP phosphodiesterase 4B, sequence (Q07343 whole entry, the tested form may be a part): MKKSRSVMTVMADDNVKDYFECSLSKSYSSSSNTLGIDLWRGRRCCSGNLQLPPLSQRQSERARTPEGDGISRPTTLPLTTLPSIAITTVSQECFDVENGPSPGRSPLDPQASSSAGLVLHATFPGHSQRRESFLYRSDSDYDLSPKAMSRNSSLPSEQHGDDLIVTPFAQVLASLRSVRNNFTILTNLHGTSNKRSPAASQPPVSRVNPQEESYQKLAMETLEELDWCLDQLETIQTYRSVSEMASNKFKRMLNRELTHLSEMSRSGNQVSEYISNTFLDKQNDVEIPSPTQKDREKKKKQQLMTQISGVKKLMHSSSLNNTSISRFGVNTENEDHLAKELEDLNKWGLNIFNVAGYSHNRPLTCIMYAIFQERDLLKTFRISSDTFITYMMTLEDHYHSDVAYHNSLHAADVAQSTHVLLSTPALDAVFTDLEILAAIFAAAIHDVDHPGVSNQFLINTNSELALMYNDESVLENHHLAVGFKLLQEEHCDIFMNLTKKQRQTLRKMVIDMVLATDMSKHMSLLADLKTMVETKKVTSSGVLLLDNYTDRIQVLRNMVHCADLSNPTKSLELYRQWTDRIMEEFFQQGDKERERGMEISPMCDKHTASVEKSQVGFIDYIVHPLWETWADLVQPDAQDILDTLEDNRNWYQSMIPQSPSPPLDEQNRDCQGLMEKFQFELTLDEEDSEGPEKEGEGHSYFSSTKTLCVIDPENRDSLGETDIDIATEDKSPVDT
Series [4] can be described thus: Volume of distribution at steady state in Sprague-Dawley rat at 1 mg/kg, iv and 10 mg/kg, po. The class given is ADME, organism-based. Conditions: in vivo, read-out: Vdss. A digest of the protocol: (§1)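 Male Sprague–Dawley rats, two animals per route. Dosing was either intravenous at 1 mg/kg or oral at 10 mg/kg. Pharmacokinetic parameters were derived from these dosings.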

Series [5] in a line: AUC in Sprague-Dawley rat at 10 mg/kg, po. The class given is ADME, organism-based. On the set-up: dose 10 mg/kg, route oral. The settings on record: plasma. A digest of the protocol: as §1
Series [6] in a line: Clearance in Sprague-Dawley rat at 1 mg/kg, iv and 10 mg/kg, po. The class given is ADME, organism-based. Conditions: in vivo. The gist of the method:
as §1

Series [7] can be described thus: Tmax in Sprague-Dawley rat at 10 mg/kg, po. The class given is ADME, organism-based. Further details: dose 10 mg/kg, route oral. Conditions: in vivo. The gist of the method: as §1
A short description of series [8]: Oral bioavailability in Sprague-Dawley rat at 10 mg/kg. The settings on record: in vivo. The class given is ADME, organism-based. The gist of the method:
as §1

Series [9] in a line: Half life in Sprague-Dawley rat at 1 mg/kg, iv. The settings on record: in vivo. On the set-up: dose 1 mg/kg, route intravenous. The class given is ADME, organism-based. The gist of the method: as §1
In a further series the test system is Brain. The experiment in a line: Total drug level in brain of medial meniscal transection rat osteoarthritis pain model at 10 mg/kg, sc administered on day 28 post medial meniscal transection surgery measured at 1 hr to 3 hrs. The class given is ADME, organism-based. On the set-up: dose 10 mg/kg, route subcutaneous. The settings on record: read-out: Drug uptake, in vivo.

Series [10] deals with Rattus norvegicus. The experiment in a line: Analgesic activity in medial meniscal transection rat osteoarthritis pain model assessed as inhibition of change in hind paw weight distribution at 10 mg/kg, po administered on day 28 post medial meniscal transection surgery measured after 1 hr relative to vehicle-treated control. The class given is functional.
Series [11] concerns Rattus norvegicus. The experiment in a line: Analgesic activity in medial meniscal transection rat osteoarthritis pain model assessed as inhibition of change in hind paw weight distribution at 10 mg/kg, sc administered on day 28 post medial meniscal transection surgery measured after 1 hr relative to vehicle-treated control. The settings on record: route subcutaneous. Format: functional. A digest of the protocol:
(§2)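 The rats were assessed for hind paw weight distribution. On day 28 after surgery they received a single subcutaneous dose of compound or vehicle and were reassessed 1 and 3 h post dose. N = 6 rats per group, data as mean ± SEM. Significance was tested by one-way ANOVA with Dunnett's test against vehicle at the same time point, P < 0.05.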

Series [12] in a line: Fraction unbound in plasma of medial meniscal transection rat osteoarthritis pain model at 10 mg/kg, sc administered on day 28 post medial meniscal transection surgery measured at 1 hr to 3 hrs. Format: ADME, organism-based. Further details: dose 10 mg/kg, route subcutaneous.
Series [13] can be described thus: Half life in rat liver microsomes. The class given is ADME, Microsome.
Series [14] in a line: Plasma concentration in medial meniscal transection rat osteoarthritis pain model at 10 mg/kg, sc administered on day 28 post medial meniscal transection surgery measured at 1 hr. The class given is ADME, organism-based. On the set-up: dose 10 mg/kg, route subcutaneous. A digest of the protocol:
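Plasma was sampled 1 h after a single subcutaneous 10 mg/kg dose in the rat osteoarthritis pain model. Free concentration was derived using the rat plasma free fraction.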

The nature of series [15]: Fraction unbound in brain of medial meniscal transection rat osteoarthritis pain model at 10 mg/kg, sc administered on day 28 post medial meniscal transection surgery measured at 1 hr to 3 hrs. On the set-up: dose 10 mg/kg, route subcutaneous. Format: ADME, organism-based.
Series [16] has as its system Rattus norvegicus. The experiment in a line: Analgesic activity in medial meniscal transection rat osteoarthritis pain model assessed as inhibition of change in hind paw weight distribution at 10 mg/kg, po administered on day 28 post medial meniscal transection surgery measured after 3 hrs relative to vehicle-treated control. The class given is functional.
Series [17] deals with Rattus norvegicus. The experiment in a line: Analgesic activity in medial meniscal transection rat osteoarthritis pain model assessed as inhibition of change in hind paw weight distribution at 10 mg/kg, sc administered on day 28 post medial meniscal transection surgery measured after 3 hrs relative to vehicle-treated control. The class given is functional. The settings on record: route subcutaneous. A digest of the protocol:
as §2

Molecule `COc1ccc(C2=Nc3c(C(C)(C)C)nn(CCO)c3C(=O)NC2)cc1-c1cnc(N2CCCCC2)nc1` gave a half-life in series [1] of 18 min. Further, the results for the pIC50 in [2] and in series [3] were 8.60 and 6.45, respectively.
On the same counts, the results for `COc1ccc(C2=Nc3c(C(C)(C)C)nn(CCO)c3C(=O)NC2)cc1-c1cnc(N2CCOCC2)nc1` are 39 min, 8.85 and 6.58.
Consider `CCC(CC)c1nn(CCO)c2c1N=C(c1ccc(-n3ccnc3C)cc1)CNC2=O`, for which the Vd in [4] was 1.1 L/kg. The molecule further showed an AUC in [5] of 1660 ng·h/mL. This molecule displayed a clearance in series [6] of 70 mL/min/kg. Further, the Tmax in series [7] came to 135 min. This molecule came in with a bioavailability in [8] of 75%. For the same molecule, the half-life in [9] was 31.8 min.
Take `COc1ccc(C2=Nc3c(C(C)(C)C)nn(CCCO)c3C(=O)NC2)cc1-c1cnn(C)c1`: the Vd in series [4] was determined as 2 L/kg. The molecule further displayed an exposure (AUC) in [5] of 1160 ng·h/mL. Moreover, the clearance in series [6] amounted to 43 mL/min/kg. Moreover, the half-life in series [1] was 120 min; in [9], 43.8 min. In series [7], the Tmax amounted to 30 min. Moreover, the bioavailability in series [8] worked out at 31%. The pIC50 in series [2] is 7.44; in [3] it was 5.17.
`COc1ccc(C2=Nc3c(C(C)(C)C)nn(CCCO)c3C(=O)NC2)cc1-c1cnc(N(C)C)cc1C`: in series [1], the half-life came to 42 min. For the same molecule, the pIC50 in series [2] was 7.74; in [3], 5.25.
On the same counts, the results for `COc1ccc(C2=Nc3c(C(C)(C)C)nn(CCCO)c3C(=O)NC2)cc1-c1ccc(F)cc1F` are 120 min, 6.32 and 4.00.
In turn, `CCC(C)(C)c1nn(CCO)c2c1N=C(c1ccc(-n3ccnc3C)cc1)CNC2=O` registered a half-life in series [1] of 6.9 min.
With `COc1ccc(-c2cc(C3=Nc4c(C(C)(C)C)nn(CCO)c4C(=O)NC3)ccc2OC)c(OC)n1`, the half-life in series [1] came out at 57 min. Moreover, the pIC50 is 8.74 in series [2] and 6.38 in series [3].
On the same counts, the results for `COc1ccc(OC)c(-c2cc(C3=Nc4c(C(C)(C)C)nn(CCCO)c4C(=O)NC3)ccc2OC)c1` are 61 min, 7.34 and 5.09.
For `COc1ncc(-c2cc(C3=Nc4c(C(C)(C)C)nn(CCO)c4C(=O)NC3)ccc2OC)cn1`, the concentration in the series with Brain was 475 nM. In addition, the Vd in series [4] came to 3.02 L/kg. This molecule gave an AUC in [5] of 4530 ng·h/mL. The inhibition in vivo at 10 mg/kg in the series with Rattus norvegicus [10] amounted to 44%; with Rattus norvegicus [11] it was 79%. In series [6], this molecule had a clearance of 27 mL/min/kg. Also, the results for the unbound share (fraction unbound) in [12] and in [15] were 0.032 and 0.009, respectively. Moreover, the half-life is above 60 min in series [13], 34 min in series [1] and 90 min in [9]. Moreover, in series [14], the concentration at 1 h is 2500 nM. Also, the Tmax in series [7] worked out at 180 min. Besides, the bioavailability in [8] is 78%. In [3], this molecule gave a pIC50 of 6.25.
`COc1ncc(-c2cc(C3=Nc4c(C(C)(C)C)nn(CCCO)c4C(=O)NC3)ccc2OC)c(OC)n1` yielded a half-life in series [1] of 120 min. Further, the pIC50 was 8.15 in [2] and 5.72 in [3].
For `COc1ccc(C2=Nc3c(C(C)(C)C)nn(CCO)c3C(=O)NC2)cc1-c1cnc(N2CCCC2)nc1`, in that order: 33 min, 8.92 and 6.39.
On the same counts, the results for `COc1ccc(C2=Nc3c(C(C)(C)C)nn(CCCO)c3C(=O)NC2)cc1-c1ccccc1SC` are 51 min, 6.30 and 4.00.
As to `COc1ccc(C2=Nc3c(C(C)(C)C)nn(CCO)c3C(=O)NC2)cc1-c1cnc(N(C)C)nc1`, the half-life in series [1] came to 36 min. For the same molecule, the negative-log IC50 (pIC50) is 8.60 in series [2] and 6.16 in series [3].
For `COc1ccc(C2=Nc3c(C(C)(C)C)nn(CCO)c3C(=O)NC2)cc1-c1cnn(C)c1`, in that order: 59 min, 8.17 and 6.96.
For `COc1ccc(C2=Nc3c(C(C)(C)C)nn(CCCO)c3C(=O)NC2)cc1-c1ccc(C(=O)O)cc1`, in that order: 120 min, 7.40 and 4.57.
For the molecule `CS(=O)(=O)c1ccc(C2=C(c3ccccc3)C(=O)OC2)cc1` [ROFECOXIB], the inhibition in vivo at 10 mg/kg in the series with Rattus norvegicus [16] amounted to 79%; in the series on Rattus norvegicus [17] it was 100%.
Molecule `COc1ccc(-c2cc(C3=Nc4c(C(C)(C)C)nn(CCCO)c4C(=O)NC3)ccc2OC)c(OC)c1` showed a half-life in series [1] of 120 min. Besides, the pIC50 in series [2] was 7.85; in series [3], 4.00.
Take `COc1ccccc1-c1cc(C2=Nc3c(C(C)(C)C)nn(CCCO)c3C(=O)NC2)ccc1OC`: the half-life in [1] stood at 82 min. Also, the pIC50 was 6.81 in series [2] and 5.68 in [3].
On the same counts, the results for `COc1ccc(-c2cc(C3=Nc4c(C(C)(C)C)nn(CCO)c4C(=O)NC3)ccc2OC)c(OC)c1` are 43 min, 8.47 and 6.13.
For `COc1ccc(C2=Nc3c(C(C)(C)C)nn(CCCO)c3C(=O)NC2)cc1-c1ccccc1F`, in that order: 48 min, 6.23 and 5.09.
For `COc1ncc(-c2cc(C3=Nc4c(C(C)(C)C)nn(CCO)c4C(=O)NC3)ccc2OC)c(OC)n1`, in that order: 36 min, 8.03 and 6.86.
In the case of `COc1ccc(C2=Nc3c(C(C)(C)C)nn(CCO)c3C(=O)NC2)cc1-c1cnc(N(C)C)cc1C`, in series [1], the half-life came out at 74 min. Further, the pIC50 was 8.89 in [2] and 6.27 in [3].
Consider `COc1ccc(-c2cc(C3=Nc4c(C(C)(C)C)nn(CCCO)c4C(=O)NC3)ccc2OC)cn1`, for which, in series [1], the half-life turned out to be 120 min. The pIC50 in [2] is 7.15; in series [3] it was 5.21.
